For eight molecules, Kd results are on record in BindingDB's records for doi:10.1016/j.bmcl.2012.02.015 (Glaxosmithkline, 2012).

Chain of Muscarinic acetylcholine receptor M3 (P20309 whole entry): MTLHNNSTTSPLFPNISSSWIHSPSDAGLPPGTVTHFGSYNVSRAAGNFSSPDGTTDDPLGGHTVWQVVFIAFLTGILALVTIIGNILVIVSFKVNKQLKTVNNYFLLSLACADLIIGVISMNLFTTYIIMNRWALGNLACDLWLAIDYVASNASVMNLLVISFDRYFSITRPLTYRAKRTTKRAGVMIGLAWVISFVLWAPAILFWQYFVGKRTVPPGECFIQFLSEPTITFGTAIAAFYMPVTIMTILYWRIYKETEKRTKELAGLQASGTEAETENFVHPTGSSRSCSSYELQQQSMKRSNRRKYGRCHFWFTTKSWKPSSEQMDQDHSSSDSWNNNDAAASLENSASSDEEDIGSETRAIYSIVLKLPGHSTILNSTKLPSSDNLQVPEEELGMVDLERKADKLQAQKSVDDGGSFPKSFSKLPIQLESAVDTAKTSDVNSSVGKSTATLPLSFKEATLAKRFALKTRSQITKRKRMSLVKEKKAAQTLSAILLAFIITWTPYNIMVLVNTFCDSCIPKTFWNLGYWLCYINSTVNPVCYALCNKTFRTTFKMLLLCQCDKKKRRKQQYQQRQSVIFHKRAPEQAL

The assay addresses Muscarinic acetylcholine receptor M3 (Homo sapiens, UniProt P20309). Description: Antagonist potency at human muscarinic acetylcholine M3 receptor expressed in CHO cells assessed as inhibition of Ach-induced calcium mobilization by FLIPR analysis relative to control. The essentials: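 Human M3 receptor in CHO cells, ACh-stimulated calcium mobilization by FLIPR. pA2 derived from the ratio of the ACh EC50 with and without antagonist. Run only where the IC50 was below 10 nM. Values above 11 could not be determined accurately.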
For orientation: Calcium assays in cells follow changes in intracellular calcium, usually with a dye or a luminescent sensor.
For `C[N+]1(CC2CC2)C2CCC1CC(CC(C#N)(c1ccccc1)c1ccccc1)C2` (stereo not drawn), the Kd (as a rule, the equilibrium constant for the complex coming apart) turned out to be 0.0501 nM.
Take `C[N+]1(CCCC#N)C2CCC1CC(CC(C#N)(c1ccccc1)c1ccccc1)C2` (stereo not drawn): the Kd was found to be 0.158 nM.
Regarding `C[N+]1(CCO)C2CCC1CC(CC(C#N)(c1ccccc1)c1ccccc1)C2` (stereo not drawn), the Kd was found to be 0.158 nM.
The figure for `COCC[N+]1(C)C2CCC1CC(CC(C#N)(c1ccccc1)c1ccccc1)C2` (stereo not drawn) is 0.501 nM.
The figure for `C=CC[N+]1(C)C2CCC1CC(CC(C#N)(c1ccccc1)c1ccccc1)C2` (stereo not drawn) is 1.26 nM.
The same measure for `CCC[N+]1(C)C2CCC1CC(CC(C#N)(c1ccccc1)c1ccccc1)C2` (stereo not drawn): 0.0501 nM; for `CC[N+]1(C)C2CCC1CC(CC(C#N)(c1ccccc1)c1ccccc1)C2` (stereo not drawn): 0.0501 nM; for `COCCOCC[N+]1(C)C2CCC1CC(CC(C#N)(c1ccccc1)c1ccccc1)C2` (stereo not drawn): 0.631 nM.
